Laboratory results: ChEMBL document CHEMBL1137377, “Evaluation of azasterols as anti-parasitics” (J Med Chem, 2006)
One block for each compound: values may come before it.

Key:
Trypanosoma cruzi = test: Antitrypanosomal activity against Trypanosoma cruzi trypomastigotes in CD1 mouse macrophage; format: functional; conditions: read-out: ED50 (the source's name)
Procedure, shortened: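 Starch-induced CD1 peritoneal macrophages plated at 4 × 10^5/mL, infected after 24 h with T. cruzi Tulahuan LAC-Z trypomastigotes. 24 h later, drug exposure for 3 days. ED50 by curve fitting.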

[1] = system: Trypanosoma brucei rhodesiense; test: Antitrypanosomal activity against Trypanosoma brucei rhodesiense trypomastigotes; format: functional; conditions: read-out: ED50 (the source's name)
Procedure, shortened: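 Bloodstream-form STIB900 trypomastigotes grown in HMI-18 + 15% HIFCS at 37 °C, 5% CO2. Seeded at 2 × 10^5/mL onto drug dilutions (top 30 µg/mL) for 72 h. Alamar Blue read 5-6 h later by fluorescence (ex/em 530/585 nm). ED50 by curve fitting.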

Plasmodium falciparum [2] = test: Antimalarial activity against Plasmodium falciparum 3D7; format: functional, organism-based; conditions: read-out: ED50 (the source's name)
Procedure, shortened: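 Synchronized ring-stage 3D7 culture at 1% parasitemia in RPMI 1640, 5% hematocrit, 37 °C, 5% CO2. Top final drug concentration 30 µg/mL. After 24 h, (3H)-hypoxanthine added (0.2 µCi/well), then 48 h further incubation. Plates freeze/thawed and harvested, and hypoxanthine uptake counted. ED50 by curve fitting.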

Plasmodium falciparum [3] = test: Antimalarial activity against Plasmodium falciparum K1; format: functional, organism-based; conditions: read-out: ED50 (the source's name)
KB = test: Cytotoxicity against KB cell line; format: functional; conditions: Homo sapiens, read-out: TD50 (the source's name)
Leishmania donovani = test: Antileishmanial activity against Leishmania donovani amastigotes in CD1 mouse macrophage; format: functional, organism-based; conditions: read-out: ED50 (the source's name)
Procedure, shortened: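 Peritoneal macrophages from starch-induced CD1 mice, kept 24 h in RPMI1640 + 10% HIFCS at 37 °C, 5% CO2. Infected with L. donovani MHOM/ET/67/L82 amastigotes from hamster spleen at 5 parasites:1 macrophage. After 24 h, drug exposure for 5 days, overlay replaced day 3. Top concentration 30 µg/mL, quadruplicate. Slides methanol-fixed, Giemsa-stained, counted microscopically. ED50 by curve fitting.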

EC50 (Trypanosoma cruzi): 1.71 µM
EC50 [1]: 0.619 µM
EC50 (Plasmodium falciparum [2]): 0.839 µM
EC50 (Plasmodium falciparum [3]): 0.069 µM
Structure (SMILES): CC(=O)O[C@H]1CC[C@@]2(C)C(=CCC3[C@@H]4CC[C@H]([C@H](C)CNCCCC[C@H](NC(=O)OCc5ccccc5)C(=O)OCc5ccccc5)[C@@]4(C)CC[C@@H]32)C1 (some centres undefined)
CC50 (KB): 29.8 µM

EC50 (Leishmania donovani): > 65 µM
EC50 (Trypanosoma cruzi): 42.2 µM
EC50 [1]: 24 µM
EC50 (Plasmodium falciparum [2]): 60 µM
EC50 (Plasmodium falciparum [3]): 9.6 µM
Structure (SMILES): COC(=O)CNC(=O)[C@@H](C)[C@H]1CC[C@H]2C3CC=C4C[C@@H](OC(C)=O)CC[C@]4(C)[C@H]3CC[C@]12C (some centres undefined)
CC50 (KB): > 653 µM

EC50 (Trypanosoma cruzi): < 2.75 µM
EC50 [1]: 4.91 µM
EC50 (Plasmodium falciparum [2]): 40.6 µM
EC50 (Plasmodium falciparum [3]): 22.2 µM
Structure (SMILES): COC(=O)CNC[C@@H](C)[C@H]1CC[C@H]2C3CC=C4C[C@@H](O)CC[C@]4(C)[C@H]3CC[C@]12C (some centres undefined)
CC50 (KB): 45 µM

EC50 (Leishmania donovani): > 58 µM
EC50 (Trypanosoma cruzi): 2.54 µM
EC50 [1]: 3.45 µM
EC50 (Plasmodium falciparum [2]): 21.3 µM
EC50 (Plasmodium falciparum [3]): 19.8 µM
Structure (SMILES): COC(=O)CCCCCNC(=O)[C@@H](C)[C@H]1CC[C@H]2C3CC=C4C[C@@H](OC(C)=O)CC[C@]4(C)[C@H]3CC[C@]12C (some centres undefined)
CC50 (KB): > 582 µM

EC50 (Trypanosoma cruzi): < 1.71 µM
EC50 [1]: 0.753 µM
EC50 (Plasmodium falciparum [2]): 0.799 µM
EC50 (Plasmodium falciparum [3]): 0.215 µM
Structure (SMILES): COC(=O)[C@H](CCCCNC[C@@H](C)[C@H]1CC[C@H]2C3CC=C4C[C@@H](OC(C)=O)CC[C@]4(C)[C@H]3CC[C@]12C)NC(=O)OCc1ccccc1 (some centres undefined)
CC50 (KB): 5.35 µM

EC50 (Trypanosoma cruzi): < 2.57 µM
EC50 [1]: 5.05 µM
EC50 (Plasmodium falciparum [2]): 7.53 µM
EC50 (Plasmodium falciparum [3]): 1.95 µM
Structure (SMILES): COC(=O)CCCNC[C@@H](C)[C@H]1CC[C@H]2C3CC=C4C[C@@H](O)CC[C@]4(C)[C@H]3CC[C@]12C (some centres undefined)
CC50 (KB): 1.55 µM

EC50 (Leishmania donovani): 22.8 µM
EC50 (Trypanosoma cruzi): 28.9 µM
EC50 [1]: 0.302 µM
EC50 (Plasmodium falciparum [2]): > 65.3 µM
Structure (SMILES): COC(=O)CCNC[C@@H](C)[C@H]1CC[C@H]2C3CC=C4C[C@@H](OC(C)=O)CC[C@]4(C)[C@H]3CC[C@]12C (some centres undefined)
CC50 (KB): 17.4 µM

EC50 (Leishmania donovani): > 62 µM
EC50 (Trypanosoma cruzi): 4.7 µM
EC50 [1]: 9.15 µM
EC50 (Plasmodium falciparum [2]): 16.2 µM
EC50 (Plasmodium falciparum [3]): 11.6 µM
Structure (SMILES): COC(=O)CCCNC(=O)[C@@H](C)[C@H]1CC[C@H]2C3CC=C4C[C@@H](OC(C)=O)CC[C@]4(C)[C@H]3CC[C@]12C (some centres undefined)
CC50 (KB): > 615 µM

EC50 (Leishmania donovani): > 60 µM
EC50 (Trypanosoma cruzi): 2.43 µM
EC50 [1]: 3.01 µM
EC50 (Plasmodium falciparum [2]): 0.74 µM
EC50 (Plasmodium falciparum [3]): 8.43 µM
Structure (SMILES): COC(=O)CCCCNC(=O)[C@@H](C)[C@H]1CC[C@H]2C3CC=C4C[C@@H](OC(C)=O)CC[C@]4(C)[C@H]3CC[C@]12C (some centres undefined)
CC50 (KB): > 598 µM

EC50 (Trypanosoma cruzi): < 2.41 µM
EC50 [1]: 2.15 µM
EC50 (Plasmodium falciparum [2]): 1.31 µM
EC50 (Plasmodium falciparum [3]): 0.5 µM
Structure (SMILES): COC(=O)CCCCCNC[C@@H](C)[C@H]1CC[C@H]2C3CC=C4C[C@@H](O)CC[C@]4(C)[C@H]3CC[C@]12C (some centres undefined)
CC50 (KB): 6.09 µM

EC50 (Leishmania donovani): > 63 µM
EC50 (Trypanosoma cruzi): 34.5 µM
EC50 [1]: 2.32 µM
EC50 (Plasmodium falciparum [2]): > 63 µM
Structure (SMILES): C[C@H](C(=O)NCCCCCCC(=O)O)[C@H]1CC[C@H]2C3CC=C4C[C@@H](O)CC[C@]4(C)[C@H]3CC[C@]12C (some centres undefined)
CC50 (KB): 252 µM

EC50 (Leishmania donovani): > 47 µM
EC50 (Trypanosoma cruzi): > 47 µM
EC50 [1]: 1.7 µM
EC50 (Plasmodium falciparum [2]): > 47 µM
Structure (SMILES): CC(=O)O[C@H]1CC[C@@]2(C)C(=CCC3[C@@H]4CC[C@H]([C@H](C)C(=O)NCCC[C@H](NC(=O)OCc5ccccc5)C(=O)O)[C@@]4(C)CC[C@@H]32)C1 (some centres undefined)
CC50 (KB): 147 µM

Further lines, the compound ahead of its results:

Structure (SMILES): COC(=O)CCCCCCCNC[C@@H](C)[C@H]1CC[C@H]2C3CC=C4C[C@@H](O)CC[C@]4(C)[C@H]3CC[C@]12C (some centres undefined)
EC50 (Trypanosoma cruzi): 2.64 µM
EC50 [1]: 0.308 µM
EC50 (Plasmodium falciparum [2]): 0.349 µM
EC50 (Plasmodium falciparum [3]): 0.062 µM
CC50 (KB): 6.17 µM

Structure (SMILES): C[C@H](CNCCCC[C@H](NC(=O)OCc1ccccc1)C(=O)O)[C@H]1CC[C@H]2C3CC=C4C[C@@H](O)CC[C@]4(C)[C@H]3CC[C@]12C (some centres undefined)
EC50 (Trypanosoma cruzi): 9.52 µM
EC50 [1]: > 50 µM
EC50 (Plasmodium falciparum [2]): 16.7 µM
EC50 (Plasmodium falciparum [3]): 6.29 µM
CC50 (KB): > 504 µM

Structure (SMILES): COC(=O)CCNC(=O)[C@@H](C)[C@H]1CC[C@H]2C3CC=C4C[C@@H](OC(C)=O)CC[C@]4(C)[C@H]3CC[C@]12C (some centres undefined)
EC50 (Leishmania donovani): > 63 µM
EC50 (Trypanosoma cruzi): 3.46 µM
EC50 [1]: 6 µM
EC50 (Plasmodium falciparum [2]): 17.4 µM
EC50 (Plasmodium falciparum [3]): 19.1 µM
CC50 (KB): 597 µM

Structure (SMILES): COC(=O)CCCCCCCNC(=O)[C@@H](C)[C@H]1CC[C@H]2C3CC=C4C[C@@H](OC(C)=O)CC[C@]4(C)[C@H]3CC[C@]12C (some centres undefined)
EC50 (Leishmania donovani): > 55 µM
EC50 (Trypanosoma cruzi): > 55 µM
EC50 [1]: 0.607 µM
EC50 (Plasmodium falciparum [2]): 21.5 µM
EC50 (Plasmodium falciparum [3]): 2.87 µM
CC50 (KB): > 552 µM

Structure (SMILES): COC(=O)CCCCCCNC(=O)[C@@H](C)[C@H]1CC[C@H]2C3CC=C4C[C@@H](OC(C)=O)CC[C@]4(C)[C@H]3CC[C@]12C (some centres undefined)
EC50 (Leishmania donovani): > 57 µM
EC50 (Trypanosoma cruzi): 10.8 µM
EC50 [1]: 7.91 µM
EC50 (Plasmodium falciparum [2]): 14.4 µM
EC50 (Plasmodium falciparum [3]): 1.26 µM
CC50 (KB): > 566 µM

Structure (SMILES): C[C@H](C(=O)NCCCCCC(=O)O)[C@H]1CC[C@H]2C3CC=C4C[C@@H](O)CC[C@]4(C)[C@H]3CC[C@]12C (some centres undefined)
EC50 (Leishmania donovani): > 65 µM
EC50 (Trypanosoma cruzi): 11.4 µM
EC50 [1]: 10.4 µM
EC50 (Plasmodium falciparum [2]): > 65 µM
CC50 (KB): 303 µM

Structure (SMILES): COC(=O)CCCCNC[C@@H](C)[C@H]1CC[C@H]2C3CC=C4C[C@@H](OC(C)=O)CC[C@]4(C)[C@H]3CC[C@]12C (some centres undefined)
EC50 (Leishmania donovani): > 62 µM
EC50 (Trypanosoma cruzi): 11.7 µM
EC50 [1]: 0.032 µM
EC50 (Plasmodium falciparum [2]): 8.65 µM
CC50 (KB): 26.1 µM

Structure (SMILES): COc1cc([C@@H]2c3cc4c(cc3[C@H](O)[C@H]3COC(=O)[C@H]23)OCO4)cc(OC)c1OC [PODOFILOX]
EC50 (Plasmodium falciparum [3]): 0.1 µM
CC50 (KB): 0.001 µM

Structure (SMILES): C[C@H](CNCC[C@H](NC(=O)OC(C)(C)C)C(=O)O)[C@H]1CC[C@H]2C3CC=C4C[C@@H](O)CC[C@]4(C)[C@H]3CC[C@]12C (some centres undefined)
EC50 (Trypanosoma cruzi): < 2.08 µM
EC50 [1]: > 56 µM
EC50 (Plasmodium falciparum [2]): 36.6 µM
EC50 (Plasmodium falciparum [3]): 38.1 µM
CC50 (KB): > 563 µM
